According to article PMC10099395 (Chemistry (Weinheim an Der Bergstrasse, Germany), 2022):

Assays:
[1] = system: A549 cells (cisplatin-resistant non-small-cell lung carcinoma); assay: Cytotoxicity assay; type: cell-based, human; details: for GI50: Homo sapiens, A549, 96 h, read-out: GI50, A549
How it was run: (§1)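 Adherent cells grown in MEM GlutaMAX with 10 % FBS, 1 % penicillin/streptomycin and 1 % non-essential amino acids at 37 °C, 5 % CO₂, passaged with TrypLE. Cells were plated at 0.125×10⁵ cells mL⁻¹ and test compound in DMSO was added after 4 h ([…], 0.5 % v/v DMSO). After 96 h, CellTiter-Glo luminescence was read and viability expressed relative to the DMSO control. Each condition was run at least three times, with two technical replicates per plate.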

[2] = system: T98G cells (multidrug-resistant glioblastoma); assay: Cytotoxicity assay; type: cell-based; details: Homo sapiens, 96 h, read-out: GI50, T98G
How it was run: as §1

[3] = system: MRC-5 cells (noncancerous lung fibroblast); assay: Cytotoxicity assay; type: cell-based; details: Homo sapiens, MRC5, 96 h, read-out: GI50, MRC-5
How it was run: as §1

[4] = system: 25TAG (G4-DNA, hybrid-2, variant of human telomeric sequence); assay: Fluorescence-melting experiments; type: binding; details: pure ligand 0.4 μM, DNA 0.2 μM
How it was run: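 FAM/TAMRA-labelled oligonucleotides were annealed (95 °C, 5 min) at 0.23 μM in target-specific buffer. Final concentrations were 0.2 μM DNA and 1 μM ligand; as-synthesized mixtures were diluted in buffer without further treatment, and pure ligands were run at 0.1–1.0 μM. Melting used a 0.5 °C min⁻¹ ramp with FAM-channel fluorescence. Tm came from first-derivative peaks, and ΔTm was the difference of means from three experiments. ΔTm detection tops out at 36 °C (96 °C).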

[5] = system: 25TAG (5′-FAM, 3′-TAMRA) (DNA, G4) TAGGGTTAGGGTTAGGGTTAGGGTT; assay: fluorescence melting; details: 100 mM KCl; 10 mM LiAsO2Me2, pH 7.2; 0.4 μM compound, 0.2 μM DNA

**Q.** For `C[n+]1cccc2cc(C=NNC(=O)c3ccc4ccc5ccc(C(=O)NN=Cc6ccc7c(ccc[n+]7C)c6)nc5c4n3)ccc21.[I-].[I-]` [3Ef], which GI50 [1] is on record?
**A.** 0.4 ± 0.06 µM

**Q.** And the “selectivity index, A549 with respect to MRC-5 cells” value ([1]; ratio of GI50 values, 96 h)?
**A.** ~67

**Q.** What about the GI50 [2] of the same compound?
**A.** 11.2 ± 1.4 µM

**Q.** What about the GI50 [3] of the same compound?
**A.** 26.7 ± 2.4 µM

**Q.** For `O=C(NN=Cc1ccc(C[n+]2ccccc2)cc1)c1ccc2ccc3ccc(C(=O)NN=Cc4ccc(C[n+]5ccccc5)cc4)nc3c2n1.[Br-].[Br-]` [3Ei], which “ΔTm, 25TAG, pure ligands” value [4] is on record?
**A.** > 30 °C

**Q.** And the GI50 [1]?
**A.** 3.2 ± 0.6 µM

**Q.** And the GI50 [2]?
**A.** 29.7 ± 2 µM

**Q.** And the GI50 [3]?
**A.** 59.1 ± 5.5 µM

**Q.** Which ΔT m [5] does the source give for `C[n+]1cc(NC(=O)c2ccc3ccc4ccc(C(=O)Nc5cc6ccccc6[n+](C)c5)nc4c3n2)cc2ccccc21` here?
**A.** > 30 °C
